# Screening results from PubChem.
# Sampled rows, rich in hits. Any-hit rate of the full collection: about 1.7%.
# Pemphigus Ab inh – human desmoglein-3 autoantibody binding inhibition; P32926; DSG3-coupled beads, scFv-anti-DSG3-GFP binding, flow cytometry; stronger effect = lower value; binding (percent of control), % at 10 µM; 310,000 tested, 0.48% active;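 active = binding more than 3 SD below its plate's average and above zero; inconclusive = below that plate limit but binding exactly zero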;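 note: hits lower antibody fragment binding to DSG3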
# Target sequence (P32926 whole entry, looked up, the tested form may be a part): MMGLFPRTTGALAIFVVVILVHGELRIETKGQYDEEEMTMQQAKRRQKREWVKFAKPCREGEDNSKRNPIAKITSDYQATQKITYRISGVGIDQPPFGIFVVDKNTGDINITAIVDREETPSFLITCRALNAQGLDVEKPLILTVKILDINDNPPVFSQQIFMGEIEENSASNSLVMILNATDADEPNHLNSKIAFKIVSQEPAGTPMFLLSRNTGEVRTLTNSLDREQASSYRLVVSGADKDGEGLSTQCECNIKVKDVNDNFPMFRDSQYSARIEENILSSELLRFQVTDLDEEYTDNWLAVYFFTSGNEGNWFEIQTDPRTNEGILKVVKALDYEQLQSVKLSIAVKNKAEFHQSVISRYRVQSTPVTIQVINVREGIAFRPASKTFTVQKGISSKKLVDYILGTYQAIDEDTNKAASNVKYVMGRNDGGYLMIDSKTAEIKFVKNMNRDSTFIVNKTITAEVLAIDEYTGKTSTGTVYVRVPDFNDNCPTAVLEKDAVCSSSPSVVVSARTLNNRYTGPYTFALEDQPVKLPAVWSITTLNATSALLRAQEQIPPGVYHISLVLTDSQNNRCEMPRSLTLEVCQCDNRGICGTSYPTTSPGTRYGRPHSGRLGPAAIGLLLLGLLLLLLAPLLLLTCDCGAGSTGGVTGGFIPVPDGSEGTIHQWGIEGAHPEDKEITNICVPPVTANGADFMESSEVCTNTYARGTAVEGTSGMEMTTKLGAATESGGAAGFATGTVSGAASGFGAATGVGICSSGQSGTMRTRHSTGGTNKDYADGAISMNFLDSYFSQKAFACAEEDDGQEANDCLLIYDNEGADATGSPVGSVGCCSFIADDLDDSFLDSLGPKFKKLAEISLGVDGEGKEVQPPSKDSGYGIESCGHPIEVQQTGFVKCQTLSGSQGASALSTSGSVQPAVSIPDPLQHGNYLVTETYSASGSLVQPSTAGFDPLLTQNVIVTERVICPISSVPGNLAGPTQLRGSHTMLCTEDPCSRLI
# Myeloid diff MLP – promotes myeloid progenitor differentiation. ER-HoxA9 myeloid progenitors, lysozyme-GFP differentiation, flow cytometry. 360,000 tested, 1% active. AID 624256. calls only at 10 µM;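 active = normalized GFP-positive differentiation at or above the plate's own cutoff, the solvent-only control mean plus 3 SD; inconclusive = no clear call, values can overlap the other calls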;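 note: cells exposed to compound for four days before flow analysis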
# T cell modulator – T cell immune modulation candidate; 2C CD8+ T cell-vesicle binding, flow cytometry; stronger effect = lower value; response (vesicle binding), % at 7 µM; 330,000 tested, 0.068% active;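 active = response, share of CD8 T cells binding vesicles, and their 90th percentile fluorescence all below set limits, cut at about 80% in these data, passing the limit was not always enough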;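 note: values below 100% mean blocked vesicle binding to the CD8+ T cells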
#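 System: murine 2C transgenic CD8+ T lymphocytes; also added: QL9-loaded Drosophila micro-vesicles; times: binding 1.5 h at 37 °C; measured by: flow cytometry, PE anti-B7-1 (FL2) versus Alexa647 anti-CD8 (FL8), PFA-fixed; control set: Peptide-free naked vesicles (low) and QL9 vesicles with 0.7% DMSO vehicle (high)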
# Vif imaging – inhibitors of HIV Vif; HEK293T cells, Vif self-association by quenched fluorescence, imaging, 24 h; inhibition, % at 7.49 µM; 340,000 tested, 0.35% active; in the data active = inhibition above about 50%, passing the limit was not always enough; inconclusive = no clear call, values can overlap the other calls; inactive = below about 31%
# Active calls of the source: *; i = inactive; ? = inconclusive; / = no result shown; + = active, no number; ! = a repeat was not active.
SMILES,Pemphigus Ab inh,Myeloid diff MLP,T cell modulator,Vif imaging
COc1ccc(C2=Nn3c(nnc3-c3ccccc3Cl)SC2)cc1OC1CCOC1 (stereo unspecified),74*,i,313,1
CCCCCCn1cc(CN2CC(N3CCN(CCN(C)C)CC3)CS2(=O)=O)nn1 (stereo unspecified),/,i,/,/
Cc1[nH]nc(C(F)(F)F)c1CCC(=O)NC1CCCCCC1,/,i,379,59*
Cc1ccc(N2C(=O)C3C4C=CC(CNC(=S)N5CCN(c6cccc(C)c6)C(C)C5)(O4)C3C2=O)cc1 (stereo unspecified),83*,i,427,-4
COc1ccc(C(=O)N/C(=C/c2ccc(Cl)cc2)C(=O)Nc2ccc(C(=O)O)cc2)cc1,101,i,454,0
CCOC(=O)c1sc(=NC(=O)c2cccs2)n(C)c1C,107,i,i,7
Cc1ccccc1NC(=S)N(Cc1cccs1)C1CCCC1,92,i,599,51*
CCN1/C(=C\c2ccc3cc(C)ccc3[n+]2CC)Sc2cc(C)c(C)cc21,70,?,/,i
CCOC(=O)c1c(NS(C)(=O)=O)sc2c1CCC(C)C2 (stereo unspecified),/,i,292,-10
CCC(=O)c1cn(/C(=C\C(=O)OC(C)(C)C)CCC(OC)OC)cc1CC,100,+,812,0
O=C(NCc1cccnc1)c1ccc(-c2ccc(Cl)cc2)o1,58*,i,0,-7
O=[N+]([O-])c1ccc(N/N=C/c2c[nH]c3ccccc23)cc1,112,+,321,/
CCCCc1cc(=O)oc2cc(C)cc(OCC(=O)Nc3ccccn3)c12,3.8*,i,114,-4
Cc1cc2nc3s/c(=C/c4ccc(-c5ccccc5C(=O)O)o4)c(=O)n3c2cc1C,343,+,377,10
NS(=O)(=O)c1ccc(CCNC(=O)CSc2nc3c(sc(=S)n3-c3ccccc3)c(=O)[nH]2)cc1,105,i,/,17
O=C(N/N=C/c1cccc2ccccc12)c1n[nH]c2c1CCCC2,102,+,67,8
O=C(CCCN1C(=O)/C(=C/c2cccs2)SC1=S)Nc1cccnc1,68*,i,236,-8
CCNC(=O)C1CCCN(Cc2ccc(C)c3ccccc23)CC1 (stereo unspecified),/,i,/,/
CCC1CN2CCc3cc(OC)c(OC)cc3C2CC1CC1c2cc(OC)c(OC)cc2CCN1C(=O)C(Cc1c[nH]c2ccccc12)NC(=O)OC(C)(C)C (stereo unspecified),114,+,/,1
CS(=O)(=O)N(CC(=O)N1CCOCC1)c1cccc(F)c1,77*,i,189,-29
CC1=C(C(=O)N(C)C)CC(CC(=O)NCc2cccc3ccccc23)C(=O)N1CCC1=CCCCC1 (stereo unspecified),105,i,/,-3
CCc1nnc(NC(=O)CSc2nncc(=O)n2N)s1,85*,?,611,7
CC(=O)N1CCN(c2ccc(NC(=O)c3ccc([N+](=O)[O-])o3)cc2Cl)CC1,97,/,318,57*
Cc1cc(Cl)cc(C)c1OCCCCn1ccnc1,100,i,345,/
Cc1ccc2nc(NCCNC(=O)c3ccccc3)c(C#N)cc2c1,97,+,343,8
SMILES,Pemphigus Ab inh,Myeloid diff MLP,T cell modulator,Vif imaging
Cc1[nH]c2ccccc2c1C1=CC(=O)C=CC1=O,65*,i,/,3
COc1ccc(-c2cc3ccc(OCC(=O)NCC4CCC(C(=O)O)CC4)cc3oc2=O)cc1 (stereo unspecified),102,i,213,3
Cc1cccn2c(=O)c(C=O)c(NCc3ccccc3)nc12,100,+,427,5
COc1ccc(NC(=O)c2ccc(CNc3c(NC4CCCCC4)c(=O)c3=O)cc2)c(OC)c1,-2.5*!,i,320,-6
Cc1nn(-c2ccccc2)c(Cl)c1/C=N/NC(=O)c1ccn[nH]1,108,i,342,-7
CCCCN1C(=O)C(CC(=O)NCc2ccco2)CC(C(=O)N2CCOCC2)=C1C (stereo unspecified),107,i,/,1
O=C(N/N=C/c1cccc([N+](=O)[O-])c1)C1COc2ccccc2O1 (stereo unspecified),108,i,257,-7
Oc1ccc(C[C@H]2CN([C@@H](Cc3cccc(O)c3)CN3CCC[C@@H]3CN3C(=S)NC[C@@H]3Cc3ccccc3)C(=S)N2CC2CCCCC2)cc1,/,+,/,10
O=C(NCCN1CCOCC1)c1cccc2c1C(=O)c1ccc(N3CCCC3)cc1S2(=O)=O,108,i,246,4
NC(=O)C1=C(N=C2CCCCC2)CCCC1,112,i,/,65*
CCCc1c(NC(=O)Nc2ccc(F)cc2)cnn1-c1ccc(Cl)cc1,113,+,414,-6
CCc1ccc(OCC(=O)N/N=C(\C)c2ccc(O)cc2O)cc1,113,+,288,9
COCc1cn(-c2nc3ccccc3s2)nn1,/,i,/,/
CCN(C(=O)COC(=O)CCC(=O)c1cccs1)c1ccccc1,/,i,379,-2
Cc1cc(C)cc(-n2c3ccc(NC(=S)NC4CCCCC4)cc3c(=O)n2C)c1,/,i,/,17
COc1ccc2c(c1)c(C)cc[n+]2Cc1ccccc1,93,+,213,3
O=C(CSc1nnnn1-c1ccccc1F)Nc1nc2ccccc2s1,121,i,176,-6
COc1ccc(C2=Nn3c(nnc3-c3ccccc3OC)SC2)cc1OC,/,i,476,55*
CCN1C(=O)/C(=C/c2cccs2)S/C1=N\S(=O)(=O)c1ccc(C)cc1,85,i,144,0
O=C(Nc1nc2c(s1)CCCC2)C1COc2ccccc2O1 (stereo unspecified),97,i,38*,-5
COc1ccc(C(=O)NCc2nnc(SCC(=O)N3CCc4ccccc43)n2CCc2ccccc2)cc1,102,i,222,4
O=C(CCN1C(=O)/C(=C/C=C/c2ccccc2)SC1=S)Nc1cccnc1,80,i,243,57*
Cc1[nH]c2ccccc2c1/C=N/Nc1ccc([N+](=O)[O-])cc1S(=O)(=O)Nc1ccc(Cl)cc1,114,+,222,0
COCCNC(=O)C1(C)CCN(C(=O)c2cccc(C)c2C)C1 (stereo unspecified),/,i,/,-5
CCCCOC(=O)c1ccc(NC(=O)C(=O)NCc2ccncc2)cc1,122,i,0.0*,5
SMILES,Pemphigus Ab inh,Myeloid diff MLP,T cell modulator,Vif imaging
O=C(NCCc1ccccc1)C1CCN(c2nc3ccccc3o2)CC1,105,i,128,1
COc1cc(C(=O)COC(=O)c2ccc3c(c2)OCCO3)cc(OC)c1OC,99,i,/,-10
CN1C(=CC=C2C=C(I)C(=O)C(I)=C2)C(C)(C)c2ccccc21,59*,i,/,-13
N#Cc1ccsc1NC(=O)CSc1ncnc2ccccc12,/,+,536,3
O=C(/C=C/c1ccco1)NC(=S)Nc1ccccc1O,100,i,189,3
CN(C)c1ccc(/C=C2\CCC/C(=C\c3ccccc3)C2=O)cc1,165,+,509,0
CC(=O)Nc1sc2c(c1C#N)CC(C)(C)NC2(C)C,103,+,383,12
CCC1=[N+](C)c2cccc3cccc(c23)N1C,108,+,147,4
